A selection: hits, their analogues and other compounds. The true share with any hit is near 4.8%.
CHOP UPR activ: activators of apoptotic arm of unfolded protein response (CHOP); CHO-CHOP luciferase reporter, UPR activation, luminescence; percent of tunicamycin response over DMSO baseline; activation, % at 10 µM; 330,000 tested, 0.34% active;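 active = at 10 µM dose, activation of 40% or more, normalized to positive control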
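Assay system: CHO cells with stable CHOP pathway luciferase reporter; Buffer or medium: F12 plus 10% serum; Times: 16-18 h cell attachment, then 6 h compound exposure, 37 °C; Signal: luciferase luminescence; Read-out basis: percent activation relative to tunicamycin control; Control set: tunicamycin high control, DMSO low control.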
XBP1 UPR activ: adaptive UPR (XBP1) activation | AID 463104 | activation, % at 20 µM | 330,000 tested, 0.33% active | CHO-XBP1 luciferase reporter, IRE1-XBP1 UPR activation, luminescence; percent of tunicamycin response, DMSO as zero;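 active = versus positive control, 20 µM dose yields 30% or more activation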
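Assay system: IRE1-XBP1 luciferase reporter CHO line. Input: 1000 cells/well. Buffer or medium: F12 with 10% serum. Doses: 20 µM, 1% DMSO. Times: overnight seeding at 37 °C, 6 h compound treatment at 37 °C. Technique: Steady-Glo luciferase glow luminescence, 10 min after reagent addition.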
SKKanGAS inh: SKKanGAS growth inhibition; S. pyogenes SKKanGAS, kanamycin growth, BacTiter-Glo, 6 h; inhibition, % at 7.5 µM; 300,000 tested, 1.3% active;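 active = mean replicate score, as percent of positive control median, at least 50; inconclusive = mean below 50 but one replicate at or above 50; inactive = mean and every replicate below 50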;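 also: strain carries kanamycin resistance gene driven by streptokinase promoter and grows in 40 µg/ml kanamycin; loss of luminescence reflects streptokinase promoter inhibition or plain growth inhibition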
Mdm2 MdmX PPI: inhibitors of human Mdm2/MdmX interaction. O15151+Q00987. SaOS-2 split-luciferase Mdm2/MdmX complementation, luminescence. inhibition, % at 8 µM. 330,000 tested, 3% active. AID 485346;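 active = inhibition of at least 50% at 8 µM in the primary screen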
Target sequence (O15151 whole entry, looked up): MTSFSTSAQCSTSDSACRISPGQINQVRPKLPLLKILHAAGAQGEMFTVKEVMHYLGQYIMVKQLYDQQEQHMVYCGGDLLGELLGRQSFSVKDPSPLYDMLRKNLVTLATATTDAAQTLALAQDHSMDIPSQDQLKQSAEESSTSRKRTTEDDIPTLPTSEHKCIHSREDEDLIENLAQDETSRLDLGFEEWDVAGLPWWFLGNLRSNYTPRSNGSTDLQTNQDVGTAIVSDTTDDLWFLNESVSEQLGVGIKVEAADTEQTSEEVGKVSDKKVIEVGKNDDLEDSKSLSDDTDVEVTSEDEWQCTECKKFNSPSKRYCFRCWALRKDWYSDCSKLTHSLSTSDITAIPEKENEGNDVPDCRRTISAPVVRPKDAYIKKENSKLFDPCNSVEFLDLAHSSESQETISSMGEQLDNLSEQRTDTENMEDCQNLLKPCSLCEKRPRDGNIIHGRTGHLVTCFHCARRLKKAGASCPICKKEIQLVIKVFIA
Target sequence (Q00987 whole entry, looked up): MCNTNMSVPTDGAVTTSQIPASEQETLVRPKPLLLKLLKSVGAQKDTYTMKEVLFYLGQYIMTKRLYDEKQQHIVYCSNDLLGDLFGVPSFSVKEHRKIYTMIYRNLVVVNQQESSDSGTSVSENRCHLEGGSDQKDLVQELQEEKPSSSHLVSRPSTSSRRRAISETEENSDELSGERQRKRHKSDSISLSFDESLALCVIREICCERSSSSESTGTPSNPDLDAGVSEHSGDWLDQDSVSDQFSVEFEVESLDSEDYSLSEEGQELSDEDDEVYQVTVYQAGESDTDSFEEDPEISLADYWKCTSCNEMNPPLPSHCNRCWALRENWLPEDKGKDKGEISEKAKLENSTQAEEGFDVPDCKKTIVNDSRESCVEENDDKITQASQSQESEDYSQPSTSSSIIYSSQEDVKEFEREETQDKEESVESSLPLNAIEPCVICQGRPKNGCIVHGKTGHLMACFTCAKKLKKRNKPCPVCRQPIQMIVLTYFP
CSC inhib: cancer stem cell inhibition; cancer stem cell-like cells viability, luminescence; inhibition, % at 7.5 µM; 300,000 tested, 1.1% active; AID 2717; in the data active = inhibition above about 75%; inconclusive = no clear call, values can overlap the other calls; tested in HMLE shEcad cells
Beta cell apopt: beta cell apoptosis inhibition; INS-1E cytokine-induced death, ATP luminescence, 48 h; percent of positive-control rescue, neutral wells zero; AID 435005; protection from apoptosis, % (test concentration not listed); 300,000 tested, 0.8% active;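 active = Every replicate reaches about 75%, or at least half do and their mean reaches it too, limit read from the data; inconclusive = At least half of replicates reach the limit but their mean does not; inactive = Under half of replicates reach the limit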;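 also: higher means more ATP so stronger rescue from cytokine killing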
UPR CHOP confirm: confirmation of apoptotic unfolded protein response (CHOP) activators. 1,000 tested, 64% active. CHO-CHOP cells, CHOP-luciferase reporter luminescence; percent of tunicamycin response, DMSO as zero. shares compounds with CHOP UPR activ. activation, % at 10 µM. AID 463112; in the data active = activation above about 33%
XBP1 UPR conf: confirmation of adaptive unfolded protein response (XBP1) activators; 1,000 tested, 63% active; activation, % at 20 µM; shares compounds with XBP1 UPR activ; CHO-XBP1 IRE1-XBP1 luciferase reporter, luminescence;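 active = reporter signal at least 30% of the positive control's activation in two or more of four replicate wells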
Mdm2 MdmX conf: confirmation of human Mdm2/MdmX interaction inhibitors | shares compounds with Mdm2 MdmX PPI | Mdm2-MdmX binding, luminescent assay | inhibition, % at 8 µM | 10,000 tested, 55% active | AID 489028; in the data active = inhibition above about 40%
FLuc counter: inhibits full-length luciferase, flagging false Mdm2/MdmX hits; 6,200 tested, 77% active; inhibition, % at 8 µM; shares compounds with Mdm2 MdmX PPI; SaOS-2 full-length luciferase counterscreen, luminescence;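 active = mean inhibition at 8 µM reaching about 37%, which flags the compound as non-specific, limit read from the data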;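 also: p53-null SaOS-2 cells with luciferase driven by a doxycycline-inducible promoter; compound on cells about two nights before reading with doxycycline added after day one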
Numbers stand for hits; n = inactive; u = inconclusive; x = no result shown.

SMILES | CHOP UPR activ | XBP1 UPR activ | SKKanGAS inh | Mdm2 MdmX PPI | CSC inhib | Beta cell apopt | UPR CHOP confirm | Mdm2 MdmX conf | FLuc counter | others
COc1cc(/C=C/C(=O)N2C(=O)c3cccc(N)c3C2=O)cc(OC)c1OC | 68 | n | n | 71 | x | n | 53 | 58 | 79
COc1cccc(NC(=O)Cn2c(=O)n(C)c(=O)c3sc4c(c32)COC(C)(C)C4)c1 | n | n | n | n | n | n | x | x | x
COc1ccc(S(=O)(=O)N2CCOCC2)cc1NC(=O)c1cccs1 | n | n | x | n | x | n | x | x | x
Cc1[nH]c2ccccc2c1/C=N/Nc1nc2ccccc2[nH]1 | 87.1 | n | 61.2 | 61.5 | n | 118.3 | n | n | x
Nc1ccc(N=Nc2ccccc2)c(N)n1 | n | n | n | n | x | x | x | x | x
COc1cc(/C=C(\C#N)C(=O)NC2CCCCC2C)ccc1OS(=O)(=O)c1ccc(C)cc1 (stereo not drawn) | 76 | n | n | 100 | 157 | n | n | n | x
Oc1ccc(-c2nccc(-c3ccc(Br)cc3)n2)cc1 | n | n | n | n | n | n | x | x | x
CCOc1ccc(C(=O)Nc2c(C(=O)N3CCC(N4CCCCC4)CC3)oc3ccccc23)cc1 | n | n | n | n | n | n | x | x | x
COc1cccc(NC(=O)NC2(C(=O)N3CCN(C)CC3)CCCCC2)c1 | n | n | n | n | n | n | x | x | x
Cc1ccc(C)c2sc(N3CCN(C(=O)c4ccc([N+](=O)[O-])o4)CC3)nc12 | 82.8 | n | 65.4 | 90.2 | n | n | 60.8 | 50.8 | 54.9
COc1ccccc1NC(=O)C(C)OC(=O)CCC1CCCCC1 (stereo not drawn) | n | n | n | n | n | n | x | x | x
CCc1ccc2nc(N(CCCN(C)C)C(=O)c3ccc(S(=O)(=O)N4CCc5ccccc5C4)cc3)sc2c1 | 40.5 | 59.3 | n | 98.5 | n | n | n | n | x | XBP1 UPR conf=59.1
CCCn1c(C(C)Nc2nc(-c3ccc(C)cc3)cs2)nc2cc(Cl)c(Cl)cc21 (stereo not drawn) | n | n | n | n | n | n | x | x | x
CCOc1ccccc1-n1c(SCC(=O)Nc2ccc(CC)cc2)nc2n[nH]c(C)c2c1=N | 181.2 | 245.6 | n | 93.0 | n | n | 107.1 | n | x | XBP1 UPR conf=232.5
O=C(N/N=C/c1ccccn1)c1cc(-c2ccc(Br)cc2)nc2ccccc12 | 331 | n | 107 | 84 | n | n | 265 | n | 46
COc1ccc(C(=O)NC(=S)Nc2ccccc2N2CCOCC2)cc1Br | n | n | n | n | n | n | x | x | x
O=C1/C(=C/c2ccccc2[N+](=O)[O-])COc2ccccc21 | 173.1 | n | n | 97.9 | n | n | 85.5 | 44.7 | n
CCCCNc1c(-c2ccc(SC3CCCCC3)cc2)nc2cnccn12 | n | n | x | n | x | x | x | x | x
CCOC(=O)N1CCN(Cc2cc(Cl)c3cccnc3c2O)CC1 | 105.2 | n | 66.4 | 63.6 | n | 102.8 | 116.1 | 51.5 | 37.8
Cn1c(-c2cccc(OCc3ccccc3)c2)nc2c1c(=O)[nH]c(=O)n2Cc1ccccc1 | 75.6 | n | x | 84.9 | n | n | 143.8 | n | x
Nc1nonc1-n1nnc(C(=O)N/N=C/c2ccccc2Br)c1CN1CCCC1 | n | n | n | n | x | n | x | x | x
OCCCn1c(C2CCCN2c2nc(-c3ccc(Cl)cc3)cs2)nc2cc(Cl)c(N3CCCCC3)cc21 (stereo not drawn) | 87.8 | 121.6 | n | 72.5 | n | n | n | n | x | XBP1 UPR conf=198.1
C=CCn1c(SCc2ccccc2F)nc2cc(C(=O)O)ccc2c1=O | n | n | n | n | n | x | x | x | x
CCOc1cc(/C=C2\SC(=S)N(N3CCOCC3)C2=O)ccc1O | n | n | n | n | n | n | x | x | x

Compound activity: PubChem BioAssay, several laboratories
